# Experimental data published in ChEMBL document CHEMBL3779801, “Discovery of the Selective CYP17A1 Lyase Inhibitor BMS-351 for the Treatment of Prostate Cancer” (ACS Med Chem Lett, 2016).
# Columns and labels:
# [1] = Metabolic stability in human liver microsomes assessed as parent compound remaining at 0.5 uM incubated for 10 mins; format: ADME; settings: read-out: Stability
# Summary of the method: (§1)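 Compound at 0.5 μM was incubated with human, mouse or cynomolgus liver microsomes for 10 min.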
# [2] = Metabolic stability in cynomolgus monkey liver microsomes assessed as parent compound remaining at 0.5 uM incubated for 10 mins; format: ADME, Macaca fascicularis; settings: read-out: Stability; summary of the method: as §1
# [3] = target: T1, Steroid 17-alpha-hydroxylase/17,20 lyase (Homo sapiens, UniProt P05093); assay: Inhibition of human CYP17A1 expressed in HEK293 cell microsomes using [3H]-pregnenolone as substrate incubated for 45 mins by scintillation proximity assay in presence of NADPH
# T1 sequence (P05093 whole entry): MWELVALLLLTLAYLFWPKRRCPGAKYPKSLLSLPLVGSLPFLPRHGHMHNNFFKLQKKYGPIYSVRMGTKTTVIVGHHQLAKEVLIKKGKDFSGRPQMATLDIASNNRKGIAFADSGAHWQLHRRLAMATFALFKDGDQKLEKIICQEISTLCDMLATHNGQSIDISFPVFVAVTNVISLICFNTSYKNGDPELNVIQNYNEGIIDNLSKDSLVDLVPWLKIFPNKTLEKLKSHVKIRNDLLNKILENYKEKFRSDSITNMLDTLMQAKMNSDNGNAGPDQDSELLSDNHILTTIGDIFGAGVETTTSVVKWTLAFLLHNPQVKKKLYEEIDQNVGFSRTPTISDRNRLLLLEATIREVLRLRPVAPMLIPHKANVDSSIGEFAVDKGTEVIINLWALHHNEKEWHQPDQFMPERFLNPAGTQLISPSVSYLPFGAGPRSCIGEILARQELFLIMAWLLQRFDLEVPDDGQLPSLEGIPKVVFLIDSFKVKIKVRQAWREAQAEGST
# Cytochrome P450 1A2 = target: T2, Cytochrome P450 1A2 (Homo sapiens, UniProt P05177); assay: Inhibition of CYP1A2 (unknown origin); format: ADME
# T2 sequence (P05177 whole entry): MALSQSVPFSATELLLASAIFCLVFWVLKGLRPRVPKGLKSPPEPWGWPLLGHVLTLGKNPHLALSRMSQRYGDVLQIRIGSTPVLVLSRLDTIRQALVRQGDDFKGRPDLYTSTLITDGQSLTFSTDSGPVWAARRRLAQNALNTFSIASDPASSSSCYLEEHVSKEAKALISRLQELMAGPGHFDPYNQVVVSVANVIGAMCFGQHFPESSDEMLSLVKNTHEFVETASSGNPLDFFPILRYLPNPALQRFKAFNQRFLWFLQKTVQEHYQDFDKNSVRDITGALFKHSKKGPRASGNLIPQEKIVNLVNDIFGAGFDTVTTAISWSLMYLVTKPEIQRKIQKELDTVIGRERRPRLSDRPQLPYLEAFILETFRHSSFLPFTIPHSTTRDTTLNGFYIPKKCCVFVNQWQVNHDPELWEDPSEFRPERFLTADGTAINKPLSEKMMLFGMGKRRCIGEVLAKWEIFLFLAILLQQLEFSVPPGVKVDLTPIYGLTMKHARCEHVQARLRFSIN
# [4] = Metabolic stability in mouse liver microsomes assessed as parent compound remaining at 0.5 uM incubated for 10 mins; format: ADME; settings: read-out: Stability; summary of the method: as §1
# [5] = target: T1, Steroid 17-alpha-hydroxylase/17,20 lyase; assay: Selectivity ratio of human CYP17A1 hydroxylase activity expressed in Escherichia coli using pregnenolone substrate to human CYP17A1 lyase activity expressed in HEK293 cell microsomes using [3H]-hydroxypregnenolone substrate
# Summary of the method: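 Hydroxylase and lyase activities were run with different enzyme preparations, so the hydroxylase/lyase ratios are estimates.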
# Cynomolgus monkey [6] = assay: Increase in progesterone level in one day castrated cynomolgus monkey at 42 mg/kg, po bid for 24 hrs by radiometric immunoassay; format: ADME, organism-based, Macaca fascicularis; settings: in vivo
# [7] = target: T3, Cytochrome P450 11B1, mitochondrial (Homo sapiens, UniProt P15538); assay: Inhibition of CYP11B1 in human H295R cells using deoxycorticosterone as substrate incubated for 48 hrs by LC-MS method; format: ADME, cell-based
# T3 sequence (P15538 whole entry): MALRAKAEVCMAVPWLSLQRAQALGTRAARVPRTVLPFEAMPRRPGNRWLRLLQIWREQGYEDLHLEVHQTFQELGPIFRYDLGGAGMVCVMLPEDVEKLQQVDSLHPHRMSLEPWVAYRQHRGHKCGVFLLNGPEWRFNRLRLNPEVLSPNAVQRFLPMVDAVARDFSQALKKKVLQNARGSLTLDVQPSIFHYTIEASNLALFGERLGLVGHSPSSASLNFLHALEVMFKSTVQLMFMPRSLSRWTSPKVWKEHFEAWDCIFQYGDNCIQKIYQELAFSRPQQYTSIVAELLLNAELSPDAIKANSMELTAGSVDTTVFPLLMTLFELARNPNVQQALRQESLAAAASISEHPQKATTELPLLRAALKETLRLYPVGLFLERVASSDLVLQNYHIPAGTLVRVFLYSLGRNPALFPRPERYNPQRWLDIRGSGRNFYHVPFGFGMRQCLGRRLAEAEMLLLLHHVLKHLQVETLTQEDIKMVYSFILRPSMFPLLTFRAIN
# [8] = Tmax in one day castrated cynomolgus monkey at 42 mg/kg, po bid; format: ADME, organism-based, Macaca fascicularis; settings: male, in vivo
# Summary of the method: (§2)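 Castrated cynomolgus monkeys were studied over one day with oral BID dosing at time 0 and 8 h. Plasma levels were sampled at set time points over 1–24 h and reported as average ± standard deviation in nM, n = 4.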
# [9] = Inhibition of cynomolgus monkey CYP11B1 using hydroxy progesterone as substrate incubated for 120 mins by LC-MS method; set-up: species or system Macaca fascicularis
# Cynomolgus monkey [10] = assay: Decrease in cortisol level in one day castrated cynomolgus monkey at 42 mg/kg, po bid for 24 hrs by radiometric immunoassay; format: ADME, organism-based, Macaca fascicularis; set-up: scale not given: the % may be the effect or the level left; settings: in vivo
# [11] = target: T4, Steroid 17-alpha-hydroxylase/17,20 lyase (Macaca fascicularis, UniProt Q2XVA1); assay: Inhibition of CYP17A1 in cynomolgus monkey using [3H]-pregnenolone as substrate incubated for 45 mins by scintillation proximity assay in presence of NADPH
# T4 sequence (Q2XVA1 whole entry): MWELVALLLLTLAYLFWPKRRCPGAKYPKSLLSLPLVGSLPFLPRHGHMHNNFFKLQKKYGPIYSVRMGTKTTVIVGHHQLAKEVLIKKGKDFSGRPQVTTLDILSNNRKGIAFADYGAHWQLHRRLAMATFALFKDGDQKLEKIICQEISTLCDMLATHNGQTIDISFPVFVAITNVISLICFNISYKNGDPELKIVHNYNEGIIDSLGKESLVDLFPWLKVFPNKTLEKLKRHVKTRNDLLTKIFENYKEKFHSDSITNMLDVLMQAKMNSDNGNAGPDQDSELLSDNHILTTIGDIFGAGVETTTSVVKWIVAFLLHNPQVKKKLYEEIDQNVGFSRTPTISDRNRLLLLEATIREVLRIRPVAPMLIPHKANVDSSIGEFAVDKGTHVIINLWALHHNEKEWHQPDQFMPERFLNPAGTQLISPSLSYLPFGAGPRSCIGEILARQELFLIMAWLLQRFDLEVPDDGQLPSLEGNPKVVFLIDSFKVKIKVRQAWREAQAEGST
# [12] = target: T4, Steroid 17-alpha-hydroxylase/17,20 lyase; assay: Inhibition of CYP17A1 in cynomolgus monkey adrenal microsomes using [3H]-pregnenolone as substrate incubated for 45 mins by scintillation proximity assay in presence of NADPH; set-up: species or system Adrenal gland
# [13] = Tmax in one day castrated cynomolgus monkey at 42 mg/kg, po bid measured after second dose administered at 8 hrs; format: ADME, organism-based, Macaca fascicularis; settings: male, in vivo; summary of the method: as §2
# [14] = target: T4, Steroid 17-alpha-hydroxylase/17,20 lyase; assay: In vivo inhibition of CYP17A1 in one day castrated cynomolgus monkey assessed as reduction in testosterone level in plasma at 42 mg/kg, po bid for 24 hrs by radiometric immunoassay; format: organism-based
# [15] = Inhibition of cynomolgus monkey CYP21A2 using hydroxy progesterone as substrate incubated for 120 mins by LC-MS method; set-up: species or system Macaca fascicularis
# [16] = target: T1, Steroid 17-alpha-hydroxylase/17,20 lyase; assay: Inhibition of CYP17A1 in human adrenal microsomes using [3H]-pregnenolone as substrate incubated for 90 mins by scintillation proximity assay in presence of NADPH; set-up: species or system Adrenal gland
Structure (SMILES),"remaining at 10 min, 0.5 µM [1] [%]","remaining at 10 min, 0.5 µM [2] [%]",IC50 [3] [nM],IC50 (Cytochrome P450 1A2) [nM],"remaining at 10 min, 0.5 µM [4] [%]",further results
Cc1ccncc1-c1cccc2c1ncn2-c1ccccn1,96,100,6,94,33,Selectivity ratio [5]: 8
Cc1ccncc1-c1cccc2c1ncn2-c1cnccn1,98,83,,180,59,Selectivity ratio [5]: 18
Cc1ccncc1-c1cccc2c1cnn2-c1cscn1,62,,5,70,12,
Cc1ccncc1-c1cccc2c1cnn2-c1cnccn1,72,53,5,4000,7,
Cc1ccncc1-c1cccc2c1cnn2-c1nccs1,69,,4,80,8,
Cc1ccncc1-c1cccc2c1cnn2-c1cccnn1,89,,3,270,17,
Cc1ccncc1-c1cccc2c1cnn2-c1ccccc1,78,39,4,119,4,
C[C@]12CC[C@H](O)CC1=CC[C@@H]1C2CC[C@]2(C)C(c3cccnc3)=CCC12 (some centres undefined),,,,,,Activity (Cynomolgus monkey [6]): 1247%; IC50 [7]: 872 nM; Tmax [8]: 1 h; IC50 [9]: 2460 nM; Activity (Cynomolgus monkey [10]): 80%; IC50 [11]: 2 nM; IC50 [12]: 3 nM; Tmax [13]: 9.5 h; inhibition (INH) [14]: Active; IC50 [15]: 149 nM; IC50 [16]: 21 nM
Cc1ccncc1-c1cccc2c1cnn2-c1ccc(F)cc1,100,,5,190,11,
Cc1ccncc1-c1cccc2c1ncn2-c1nccs1,92,42,8,75,16,Selectivity ratio [5]: 14
Cc1ccncc1-c1cccc2c1ncn2-c1cscn1,90,50,8,150,42,
Cc1ccncc1-c1cccc2c1cnn2-c1ccccn1,95,19,2,140,8,
